Test [1] in a line: Her2 expression decrease, cell viability multiplex – SKBR3 breast tumor cells, AlphaScreen, ATP viability, primary screen (AID 461;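 active = Her2 level under about 52% in both replicate screens, with viability over 70% of control, limit read from the data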;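 as to Her2 level: lower value means less Her2 protein in the cells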;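 as to viability: percent of carrier control wells set as 100% viability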). As to conditions: SKBR3 Her2 protein level, 18-24 h, measured here: SKBR3 viability, ATP luminescence, at 10 µM.
Test [2] concerns the target Receptor tyrosine-protein kinase erbB-2 (Homo sapiens) (UniProt P04626). Described as above. As to conditions: 18-24 h, at 10 µM, stronger effect = lower value.
Test [3] can be described thus: reduced viability of SK-BR-3 breast cancer cells – cell-based, 24 h, human, pilot screen (AID 572;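 active = viability at or below 10% of carrier control in both of two separate runs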;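 also: compound exposure lasted between 18 and 24 h rather than exactly 24 h; 100% = carrier-treated control wells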). As to conditions: SK-BR-3 viability, CellTiter-Glo luminescence, at 10 µM, stronger effect = lower value. On the technique in general: Cellular ATP, detected with luciferase, serves as a proxy for viable cell number.
Test [4] can be described thus: HUVEC growth inhibition – cell-based, human, primary screen (AID 575;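 active = viability at or below 30% in both replicate assays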;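 also: 100% = median of untreated cell wells with 0.1% DMSO on each plate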). As to conditions: HUVEC proliferation, CellTiter-Glo luminescence, 72 h; at 10 µM; stronger effect = lower value. Put shortly: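 Assay system: primary human umbilical vein endothelial cells / Buffer or medium: endothelial basal medium with 2% FBS plus growth supplements / Compound dosing: one dose, 10 µM final, 0.1% DMSO / Timing: 72 h treatment at 37 °C / Signal: CTG luminescence / Benchmarks: 32 DMSO-only cell-control wells (high), 32 MePR drug-control wells (low) per plate / Plate: collagen-coated 384-well format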

The nature of test [5]: H69AR cell proliferation blockers – human, duplicate replicates, primary screen (AID 580).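 Also: 100% = mean luminescence of untreated wells and 0% = no signal.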 As to conditions: H69AR lung tumor cells viability, ATP luminescence, 72 h; at 10 µM; stronger effect = lower value.
Test [6] can be described thus: MRP1 drug-resistance reversers in H69AR cells – cell-based, doxorubicin co-treatment, pilot screen (AID 601;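 active = viability loss from added drug above about 55%, and viability with drug at most 40%, in both replicates, limit read from the data, passing the limit was not always enough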). As to conditions: CellTiter-Glo, 72 h, at 10 µM; for differential viability (reversal): stronger effect = higher value.
Test [7] in a line: yeast transport mutant growth inhibition pilot in 384-well plates, post-Golgi transport modulator project (AID 636; in the data active = inhibition above about 31%). As to conditions: absorbance 615 nm, about 18 h, stronger effect = higher value.
A short description of test [8]: growth suppression of yeast trafficking mutant, preliminary HTS, modulators of trafficking downstream of Golgi apparatus project, 1536-format plate, OD 615 nm (AID 637; in the data active = inhibition above about 30%). As to conditions: yeast transport mutant growth, absorbance 615 nm, 18 h; stronger effect = higher value.
The mark [9] stands for this setting: H69AR cells + 2 uM doxorubicin, measured here: viability with 2 uM doxorubicin, stronger effect = lower value.
Setting [10] is: H69AR cells, compound alone cytotoxicity.

Molecules are shown by their SMILES. Activity calls are given as the source filed them.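 The calls were made as follows, unless noted: active = viability at or under a set limit in both replicates, limit being median viability minus 3 SD (cut at about 48% in these data, passing the limit was not always enough); inconclusive = at or under the limit in just one replicate; inactive = at or above the limit in both replicates.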

Sequence of Receptor tyrosine-protein kinase erbB-2 (Homo sapiens) (P04626 whole entry, looked up): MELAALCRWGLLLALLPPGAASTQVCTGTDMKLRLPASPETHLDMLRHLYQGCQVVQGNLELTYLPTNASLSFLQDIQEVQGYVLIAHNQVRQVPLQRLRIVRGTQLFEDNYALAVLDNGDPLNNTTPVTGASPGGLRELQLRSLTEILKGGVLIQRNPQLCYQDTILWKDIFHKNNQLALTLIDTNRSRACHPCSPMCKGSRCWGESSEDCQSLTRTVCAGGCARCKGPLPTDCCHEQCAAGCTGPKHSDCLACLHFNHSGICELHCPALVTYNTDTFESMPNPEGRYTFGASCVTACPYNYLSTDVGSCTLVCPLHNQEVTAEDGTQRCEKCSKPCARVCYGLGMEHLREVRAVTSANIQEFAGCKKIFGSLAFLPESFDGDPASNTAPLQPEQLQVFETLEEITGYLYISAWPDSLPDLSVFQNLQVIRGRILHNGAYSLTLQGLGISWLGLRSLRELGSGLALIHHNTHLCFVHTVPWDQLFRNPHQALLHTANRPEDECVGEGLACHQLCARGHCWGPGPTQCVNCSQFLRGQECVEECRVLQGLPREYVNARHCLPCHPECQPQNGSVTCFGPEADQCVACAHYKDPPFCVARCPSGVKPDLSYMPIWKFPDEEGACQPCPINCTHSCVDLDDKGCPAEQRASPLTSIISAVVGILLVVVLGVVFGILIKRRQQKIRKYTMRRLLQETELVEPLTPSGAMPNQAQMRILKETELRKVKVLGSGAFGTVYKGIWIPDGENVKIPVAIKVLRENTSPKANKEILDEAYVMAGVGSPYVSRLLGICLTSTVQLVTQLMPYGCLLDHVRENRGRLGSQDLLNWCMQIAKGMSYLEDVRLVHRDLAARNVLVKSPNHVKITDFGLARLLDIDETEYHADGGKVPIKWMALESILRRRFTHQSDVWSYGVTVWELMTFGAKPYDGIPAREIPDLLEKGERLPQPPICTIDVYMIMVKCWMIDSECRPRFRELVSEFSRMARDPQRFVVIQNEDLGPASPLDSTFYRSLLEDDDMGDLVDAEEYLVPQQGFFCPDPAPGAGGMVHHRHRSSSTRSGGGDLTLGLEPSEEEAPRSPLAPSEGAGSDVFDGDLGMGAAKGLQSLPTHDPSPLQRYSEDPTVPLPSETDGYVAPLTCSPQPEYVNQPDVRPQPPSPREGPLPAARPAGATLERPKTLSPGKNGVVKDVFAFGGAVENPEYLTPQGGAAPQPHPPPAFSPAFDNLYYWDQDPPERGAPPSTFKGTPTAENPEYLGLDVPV

A word on the viability: it is a read-out of living cells in per cent, often relative to untreated cells. By inhibition is commonly meant the relative decrease from the control value, in per cent. With `Cc1cc(C)n2cc(CSc3nnnn3-c3ccc(Cl)cc3)nc2n1`, the viability in test [1] is 89.5%; in test [3], 89.5% (inactive); in test [4], 94.1% (inactive); in test [5], 97.6% (inactive); in test [6] (setting [9]), 90.5%; in test [6] (setting [10]), 97.6%. In addition, in test [2], the Her2 level is 89% (inactive). The differential viability (reversal) in test [6] (H69AR cells + 2 uM doxorubicin) is 7.13% (inactive). The inhibition in test [7] was -1.73% (inactive); in test [8], 0.65% (inactive).
Take `CCOc1ccccc1C1CC(=O)NC(SCC)=C1C#N` (stereo not given): the viability was 85.5% in test [1]; 85.5% (inactive) in test [3]; 109% (inactive) in test [4]; 97% (inactive) in test [5]; 89.6% in test [6] (setting [9]); 97% in test [6] (setting [10]). The Her2 level in test [2] was 89% (inactive). Moreover, the differential viability (reversal) in test [6] (H69AR cells + 2 uM doxorubicin) is 7.42% (inactive). In addition, the results for the inhibition in test [7] and in test [8] were -6.08% (inactive) and -2.17% (inactive), respectively.
Turning to `Cc1cccc2cc(CN(CCCO)C(=O)Nc3ccc(Cl)cc3)c(=O)[nH]c12`, the viability in test [1] was 74%; in test [3], 74% (inactive); in test [4], 67.9% (inactive); in test [5] it was 77.1% (inactive); in test [6] (setting [9]) it was 71.2%; in test [6] (setting [10]), 77.1%. In addition, the Her2 level in test [2] is 69.5% (inactive). Moreover, the differential viability (reversal) in test [6] (H69AR cells + 2 uM doxorubicin) was 5.85% (inactive). Further, the inhibition in test [7] is -5.32% (inactive); in test [8] it was -1.43% (inactive).
For the compound `CCSc1cc(C2C(C(=O)OC)=C(C)NC3=C2C(=O)CCC3)c(C)o1` (stereo not given), the viability in test [1] was 79%; in test [3] it was 79% (inactive); in test [4], 109% (inactive); in test [5], 84.5% (inactive); in test [6] (setting [9]) it was 78.8%; in test [6] (setting [10]) it was 84.5%. The Her2 level in test [2] is 90% (inactive). Moreover, the differential viability (reversal) in test [6] (H69AR cells + 2 uM doxorubicin) was 5.68% (inactive). The figures for the inhibition in test [7] and in test [8] were -6.8% (inactive) and 3.93% (inactive), respectively.
As to `COc1ccc2[nH]c(=O)c(CN(C(=O)c3ccncc3)C(C)C)cc2c1`, the viability was 96% in test [1]; 96% (inactive) in test [3]; 113% (inactive) in test [4]; 98.5% (inactive) in test [5]; 94.2% in test [6] (setting [9]); 98.5% in test [6] (setting [10]). In test [2], the Her2 level was 108% (inactive). In test [6] (H69AR cells + 2 uM doxorubicin), the differential viability (reversal) is 4.29% (inactive). For the same compound, the inhibition in test [7] was -3.12% (inactive); in test [8], 4% (inactive).
As to `CC(=O)O[C@H]1CSC[C@H]1NC(=O)c1ccccc1`, the viability in test [1] is 98.5%; in test [3], 98.5% (inactive); in test [4], 101% (inactive); in test [5], 99.8% (inactive); in test [6] (setting [9]), 88.8%; in test [6] (setting [10]), 99.8%. In addition, the Her2 level in test [2] is 97% (inactive). Moreover, the differential viability (reversal) in test [6] (H69AR cells + 2 uM doxorubicin) was 11% (inactive). Moreover, the inhibition in test [7] was -2.13% (inactive); in test [8], -1.77% (inactive).
On to `O=C(N1CCOCC1)N1CCC(NC(=O)C23CC4CC(CC(C4)C2)C3)CC1`, for which the viability in test [1] is 90%; in test [3], 90% (inactive); in test [4], 99.6% (inactive); in test [5], 98.8% (inactive); in test [6] (setting [9]), 90.4%; in test [6] (setting [10]) it was 98.8%. Further, in test [2], the Her2 level is 88% (inactive). Also, the differential viability (reversal) in test [6] (H69AR cells + 2 uM doxorubicin) is 8.44% (inactive). The inhibition in test [7] is -6% (inactive); in test [8], 4.84% (inactive).
Regarding `COc1ccc(OC)c(Nc2cc(-c3ccccc3)nc(N)n2)c1`, the viability in test [1] is 72%; in test [3], 72% (inactive); in test [4], 34.2% (inactive); in test [5] it was 30.7% (active); in test [6] (setting [9]) it was 67.1%; in test [6] (setting [10]) it was 30.7%. Moreover, the Her2 level in test [2] was 69% (inactive). The differential viability (reversal) in test [6] (H69AR cells + 2 uM doxorubicin) was -36.4% (inactive). Besides, the inhibition in test [7] was -5.92% (inactive); in test [8], -5.09% (inactive).
Turning to `CCc1cc(=O)oc2cc(OC(C)=O)cc(OC(C)=O)c12`, the viability in test [1] is 116%; in test [3], 116% (inactive); in test [4] it was 76.8% (inactive); in test [5] it was 95.1% (inactive); in test [6] (setting [9]) it was 105%; in test [6] (setting [10]), 95.1%. For the same compound, the Her2 level in test [2] was 74% (inactive). For the same compound, the differential viability (reversal) in test [6] (H69AR cells + 2 uM doxorubicin) is -9.96% (inactive). In addition, the inhibition is -7.37% (inactive) in test [7] and -5.5% (inactive) in test [8].
Consider `O=C(COC(=O)c1ccc(Br)o1)Nc1ccc(S(=O)(=O)N2CCCC2)cc1`, for which the viability in test [1] was 80%; in test [3] it was 80% (inactive); in test [4], 102% (inactive); in test [5], 95.6% (inactive); in test [6] (setting [9]), 82.3%; in test [6] (setting [10]) it was 95.6%. Moreover, in test [2], the Her2 level is 74.5% (inactive). In test [6] (H69AR cells + 2 uM doxorubicin), the differential viability (reversal) is 13.3% (inactive). For the same compound, the inhibition in test [7] is -6.35% (inactive); in test [8], -1% (inactive).
Turning to `N#CC1=C(SCC(=O)NC2CCCCC2)NC(=O)CC1c1ccco1` (stereo not given), the viability in test [1] is 113%; in test [3] it was 113% (inactive); in test [4], 74.8% (inactive); in test [5] it was 30.6% (active); in test [6] (setting [9]) it was 83.1%; in test [6] (setting [10]), 30.6%. For the same compound, the Her2 level in test [2] is 98% (inactive). Besides, the differential viability (reversal) in test [6] (H69AR cells + 2 uM doxorubicin) was -52.5% (inactive). For the same compound, the inhibition is -6.53% (inactive) in test [7] and 0.97% (inactive) in test [8].
Regarding `COc1cc(S(=O)(=O)N2CCOCC2)ccc1NC(=O)COC(=O)C12CC3CC(CC(C3)C1)C2`, the viability in test [1] is 92%; in test [3] it was 92% (inactive); in test [4], 87.2% (inactive); in test [5], 85% (inactive); in test [6] (setting [9]), 96.2%; in test [6] (setting [10]) it was 85%. For the same compound, the Her2 level in test [2] was 73.5% (inactive). In addition, the differential viability (reversal) in test [6] (H69AR cells + 2 uM doxorubicin) is -11.2% (inactive). Moreover, the inhibition in test [7] was 0.38% (inactive); in test [8] it was -11.7% (inactive).
Turning to `CN(C1CCS(=O)(=O)C1)S(=O)(=O)c1cccc2nsnc12` (stereo not given), the viability in test [1] is 104%; in test [3], 104% (inactive); in test [4], 107% (inactive); in test [5], 107% (inactive); in test [6] (setting [9]), 100%; in test [6] (setting [10]), 107%. Further, the Her2 level in test [2] is 100% (inactive). Besides, the differential viability (reversal) in test [6] (H69AR cells + 2 uM doxorubicin) was 6.67% (inactive). Further, the inhibition is -6.58% (inactive) in test [7] and -2.7% (inactive) in test [8].
In the case of `CCN(CC)S(=O)(=O)c1ccc(NC2CCCc3ccccc32)nc1` (stereo not given), the viability in test [1] is 71.5%; in test [3] it was 71.5% (inactive); in test [4], 88.6% (inactive); in test [5], 86% (inactive); in test [6] (setting [9]), 85.1%; in test [6] (setting [10]), 86%. In test [2], the Her2 level is 77% (inactive). Further, the differential viability (reversal) in test [6] (H69AR cells + 2 uM doxorubicin) was 0.97% (inactive). The results for the inhibition in test [7] and in test [8] were -4.46% (inactive) and -3.17% (inactive), respectively.
Consider `COc1cc(OC)cc(-c2nnc(SCC(=O)Nc3cc(C)on3)o2)c1`, for which the viability in test [1] was 92.5%; in test [3] it was 92.5% (inactive); in test [4], 82.7% (inactive); in test [5], 79.6% (inactive); in test [6] (setting [9]), 87.6%; in test [6] (setting [10]) it was 79.6%. In addition, in test [2], the Her2 level is 81% (inactive). Moreover, the differential viability (reversal) in test [6] (H69AR cells + 2 uM doxorubicin) is -7.97% (inactive). Also, the inhibition in test [7] was -5.53% (inactive); in test [8], -4.33% (inactive).

For the origin of these results see PubChem BioAssay.
